Test results taken from article PMC9453980 (ACS Omega, 2022).
Values belong to the compound of their own block, whether it stands above or below them.

What was measured:
[1] = system: BaPif1 (Bacteroides sp. 2-1-16); assay: fluorescence polarization
BaPif1 [2] = assay: F-EMSA assay of BaPif1-dT12 interaction; format: binding, Bacteroides sp. 2-1-16
BaPif1 [3] = assay: ATPase activity assay; format: biochemical, Bacteroides sp. 2-1-16; details: read-out: IC50, inhibition of ATPase activity of BaPif1
Method in brief: (§1)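 ATP depletion (luciferase) assay. BaPif1 (GST fusion expressed in E. coli BL21(DE3), tag cleaved) or hPif1 helicase domain (aa200-641, N-terminal His6, E. coli BL21(DE3)), at 0.1 mg/mL. Protein was preincubated with a compound dilution series for 30 min at 25 °C in 20 mM Tris-HCl pH 7.5, 150 mM NaCl, 5 mM MgCl2, 5% DMSO final. 100 nM ssDNA and 100 nM ATP were added, 10 min at 25 °C, then stopped with NaOH. Remaining ATP was read as firefly luciferase luminescence.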

BaPif1 [4] = assay: Helicase; format: biochemical, Bacteroides sp. 2-1-16; details: gel-based titration
hPif1-HD [5] = target: T1, hPif1-HD (Homo sapiens, UniProt Q9H611); assay: FP assay of DNA-binding activity
T1 sequence (Q9H611 200-641): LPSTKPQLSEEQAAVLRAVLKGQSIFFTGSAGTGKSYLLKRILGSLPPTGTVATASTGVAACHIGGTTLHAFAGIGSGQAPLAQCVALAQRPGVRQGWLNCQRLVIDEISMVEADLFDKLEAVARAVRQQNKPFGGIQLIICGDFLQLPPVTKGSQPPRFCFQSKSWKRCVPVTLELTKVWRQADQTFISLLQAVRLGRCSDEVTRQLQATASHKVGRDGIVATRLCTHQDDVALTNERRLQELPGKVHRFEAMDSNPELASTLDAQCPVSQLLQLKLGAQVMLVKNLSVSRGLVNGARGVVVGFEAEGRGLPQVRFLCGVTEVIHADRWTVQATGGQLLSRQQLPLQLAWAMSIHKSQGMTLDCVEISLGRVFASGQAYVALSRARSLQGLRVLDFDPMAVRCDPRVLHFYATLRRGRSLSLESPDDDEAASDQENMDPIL
Method in brief: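 Fluorescence polarization read at ex 480/em 520 nm. The hPif1 helicase domain (aa200-641, His6-tagged) was at 10 μM with 0.5 μM FAM-labelled DNA and a titration of test compound. Buffer was 25 mM Tris-HCl pH 7.5, 5 mM MgCl2, with no DTT. IC50 was obtained by fitting the binding curves.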

hPif1-HD [6] = target: T1, hPif1-HD; assay: ATPase activity assay; format: biochemical
Method in brief: as §1

hPif1-HD [7] = target: T1, hPif1-HD; assay: Helicase; format: biochemical; details: 20 μM hPif1-HD, 20 bp dsDNA with 5′ dT55 tail
BaPif1 [8] = assay: Filtration-dilution reversibility experiment; format: biochemical, Bacteroides sp. 2-1-16; details: 50 μM compound, three filtration and dilution cycles, 1000-fold dilution
Method in brief: (§2)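 Reversibility test. Wild-type or C380A BaPif1 at 0.1 mg/mL in ATPase buffer was incubated 30 min with 5% DMSO or 50 μM compound in 5% DMSO. It was concentrated on a 10 kDa cut-off centrifugal filter and the retentate diluted 10-fold with buffer. This was done three times (1000-fold total). Residual ATPase activity was then measured by the luciferase ATP assay and expressed as percent inhibition.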

BaPif1 C380A mutant [9] = assay: FP assay of DNA-binding activity, C380A mutant; set-up: species or system Bacteroides sp. 2-1-16
Method in brief: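 FP competition with FAM-labelled DNA in 25 mM Tris-HCl pH 7.5, 5 mM MgCl2 (ex 480/em 520 nm). The C380A point mutant was made by PCR mutagenesis and purified as for wild type, and was compared with wild-type BaPif1. Each protein was held with 50 μM test compound across a range of DTT concentrations to give dose-response curves.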

BaPif1 C234A mutant = assay: FP assay of DNA-binding activity, C234A mutant; set-up: species or system Bacteroides sp. 2-1-16
BaPif1 C380A mutant [10] = assay: Filtration-dilution reversibility experiment, C380A mutant; format: biochemical, Bacteroides sp. 2-1-16; details: filtration experiments
Method in brief: as §2

HeLa cells [11] = assay: RPA foci formation; format: cell-based, human
Method in brief: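 HeLa cells were seeded for 24 h, then treated with test agents for 24 h. They were fixed in 4% paraformaldehyde for 20 min, permeabilized with 0.3% Triton X-100 and blocked in 5% BSA. Cells were stained overnight at 4 °C for RPA2 and γH2AX, then with fluorescent secondaries and DAPI. Automated microscopy scored the percentage of RPA-foci-positive cells.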

HeLa cells [12] = assay: Western blot of Pif1, RPA2 and γH2AX; format: cell-based, human; details: 10 μM TD combined with 2.5 mM HU
Method in brief: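 HeLa lysates were made in RIPA buffer with protease inhibitor at 4 °C and quantified by BCA. 10−30 μg per lane was run on SDS-PAGE and blotted to PVDF. Membranes were blocked 1 h in 5% milk and probed overnight at 4 °C for Pif1, RPA2, γH2AX and GAPDH (loading control). HRP anti-mouse secondary (1:5000, 1 h) and ECL detection followed.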

GSK-3β = details: cited from earlier work
"Cys-conserved" kinases = details: 10 μM TD, panel of 68 kinases; cited from earlier work

Compound: TTTTTTTTTTTTTTTTTT [FAM-dT18]
- Kd [1]: 7 µM

- IC50 (BaPif1 [3]): 2.3 ± 0.13 µM
- Concentration at which unwinding (helicase) activity of BaPif1 was inhibited (BaPif1 [4]): 4 µM
- IC50 (hPif1-HD [5]): 5.79 ± 0.6 µM
- IC50 (hPif1-HD [6]): 2.5 ± 0.1 µM
- Concentration at which helicase activity of hPif1-HD was inhibited (hPif1-HD [7]): 7.8 µM
- Reversibility of inhibition of BaPif1 ATPase activity after filtration-dilution (BaPif1 [8]): irreversible
- Sensitivity of C380A mutant to the compound compared with wild-type (BaPif1 C380A mutant [9]): less sensitive
- Sensitivity of C234A mutant to the compound compared with wild-type (BaPif1 C234A mutant): little change
- Reversibility of inhibition of C380A ATPase activity after filtration (BaPif1 C380A mutant [10]): reversible
Compound: O=c1sn(-c2cccc3ccccc23)c(=O)n1Cc1ccccc1 [TD, Tideglusib]
- Blocking of ssDNA binding to BaPif1 (F-EMSA), in words (BaPif1 [2]): could block the binding of single-stranded DNA (ssDNA) to the BaPif1 protein
- Reduction of RPA foci formation (HeLa cells [11]; 10 μM TD combined with 2.5 mM HU, 24 h): 20%
- Protein level of Pif1 and RPA (HeLa cells [12]): did not alter
- Protein level of γH2AX (HeLa cells [12]): slightly decreased
- Reversibility of GSK-3β inhibition (GSK-3β): irreversibly
- Number of "Cys-conserved" kinases significantly inhibited ("Cys-conserved" kinases): 10 of the 26

Compound: NC(=O)NO [HU, hydroxyurea]
- Induction of RPA foci formation (HeLa cells [11]; 2.5 mM HU): efficiently induce RPA foci formation
